Measurements reported in ChEMBL document CHEMBL3596194, “Design, synthesis and biological evaluation of bivalent benzoxazolone and benzothiazolone ligands as potential anti-inflammatory/analgesic agents” (Bioorg Med Chem, 2015).
The source made the active and inactive calls. No cut-off for these calls is given here.

System: Mus musculus
Assay: Antinociceptive activity in ip dosed Swiss mouse assessed as inhibition of acetic acid-induced writhing response at 3 mg/kg, ip administered 30 mins prior to acetic acid challenge measured for 20 mins relative to vehicle-treated control
Assay type: functional, organism-based
How it was run: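 Mice dosed i.p. with compound or vehicle 15 min before testing, or with indomethacin 3 mg/kg i.p. 30 min before. After 15 min habituation in an enclosure, 0.9% acetic acid given i.p. (1 ml/0.1 kg) and writhes counted for 20 min. Non-responders excluded; n = 4-6; mean ± SD.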

Compound: COc1ccc2c(c1)c(CC(=O)O)c(C)n2C(=O)c1ccc(Cl)cc1
- inhibition: Active
